NR2E3 ag-1: agonists of human NR2E3 nuclear receptor | Q9Y5X4 | CHO-S Gal4-NCOR/VP16-NR2E3 two-hybrid, luciferase | inhibition of corepressor binding, % at 3.98 µM | 0.35% of 360,000 active;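 active = inhibition above the mean of all tested compounds plus 3 SD, cut at about 70% in these data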;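 note: 0% = DMSO with NR2E3 transfected cells and 100% = cells lacking NR2E3 construct; higher means lower luciferase signal from less NR2E3 corepressor binding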
Target sequence (Q9Y5X4 whole entry, looked up, the tested form may be a part): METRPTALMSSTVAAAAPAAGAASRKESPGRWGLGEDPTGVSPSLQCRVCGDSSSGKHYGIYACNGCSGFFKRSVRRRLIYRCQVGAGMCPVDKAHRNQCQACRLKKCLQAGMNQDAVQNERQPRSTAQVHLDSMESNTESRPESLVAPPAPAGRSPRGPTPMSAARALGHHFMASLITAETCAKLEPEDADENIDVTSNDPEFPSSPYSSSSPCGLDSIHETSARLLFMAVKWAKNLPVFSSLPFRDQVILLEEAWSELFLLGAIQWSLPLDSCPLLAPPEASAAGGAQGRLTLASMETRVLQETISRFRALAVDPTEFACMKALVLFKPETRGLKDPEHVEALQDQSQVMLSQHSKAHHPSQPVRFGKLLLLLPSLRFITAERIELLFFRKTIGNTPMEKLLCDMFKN
EBV LMP1 NFkB: reduces LMP1-driven NF-kappaB luciferase signal. 0.69% of 350,000 active. LMP1-induced NF-kappaB luciferase reporter cells, luminescence. inhibition, % at 12.5 µM; in the data active = inhibition above about 41%;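 note: 0% = neutral control wells and 100% = reference inhibitor control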
HIF act: HIF pathway transcriptional activation; U2OS HRE-luciferase reporter, luminescence; normalized: DMSO 0%, desferrioxamine 100%; activation, % at 7.5 µM (by protocol); 0.32% of 300,000 active; AID 1910;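 active = mean activation of at least 10% of the iron chelator positive control signal, with at least half of replicates also reaching 10%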
NR2E3 ag-2: activates human photoreceptor nuclear receptor NR2E3. 0.12% of 320,000 active. inhibition of corepressor binding, % at 4.78 µM. GST-NR2E3/biotin-RetCOR TR-FRET, 1536-well;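 active = percent inhibition above the cutoff of mean plus 3 SD of all tested compounds, set per screening campaign, cut at about 20% in these data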;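 note: 0% = DMSO wells and 100% = biotin wells as full block of FRET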
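Material: NR2E3–RetCOR corepressor complex / Amount: 1.35 nM GST-NR2E3 / Medium: Tris pH 7.5 / Compound: single nominal compound dose of 4.8 µM / Incubation: 5 h at 4 °C / Technique: TR-FRET, Eu(K)-anti-GST donor, streptavidin-D2 acceptor, ex 340, em 617/671 nm / Read-out basis: percent loss of FRET ratio relative to control wells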
TROY NFkB inh: blocks TROY-dependent signaling in reporter cells; inhibition, % at 10 µM; Q293 LMP1-TROYcd NF-kB luciferase reporter, 4 h; AID 1347056; 0.98% of 360,000 active;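 active = compounds whose plate-normalised and pattern-corrected inhibition of the luciferase reporter signal at the single screening dose is 50% or more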
NR2E3 ag confirm-1: NR2E3 (human) agonism, confirmation. shares compounds with NR2E3 ag-2. cell-free NR2E3 corepressor release, TR-FRET, 5 h. AID 2379. 39% of 360 active. activation (reported as inhibition), % at 3.98 µM; in the data active = activation above about 20%
PPARg-NCOR2 ctr: counter-screen for NR2E3 agonists: human PPARgamma-NCOR2 interaction agonists; inhibition, % at 3.98 µM; AID 504787; TR-FRET PPARg-NCOR2 coregulator interaction, biochemical; 45% of 360 active; shares compounds with NR2E3 ag-2; in the data active = inhibition above about 20%;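 note: 0% = DMSO vehicle and 100% = wells without protein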
NR2E3 ag confirm-2: NR2E3 agonism confirmed in two-hybrid assay. 51% of 2,300 active. inhibition, % at 3.98 µM. CHO-S mammalian two-hybrid NR2E3-NCOR, luciferase luminescence. AID 624378. shares compounds with NR2E3 ag-1;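 active = average inhibition above a cutoff equal to the mean inhibition of all tested compounds plus one SD, cut at about 70% in these data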;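 note: 0% = DMSO in NR2E3 cells and 100% = DMSO in cells lacking NR2E3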
GAL4-VP16 luc: counter-screen for NR2E3 agonists: GAL4-VP16 reporter inhibitors. shares compounds with NR2E3 ag-1. CHO-S GAL4-VP16 luciferase reporter, luminescence. inhibition, % at 3.98 µM. 29% of 2,300 active. AID 624379;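 active = mean inhibition above a cutoff equal to the average over all tested compounds plus one standard deviation, cut at about 70% in these data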;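 note: luciferase from a UAS reporter driven by GAL4-VP16 transactivation; 0% = DMSO with VP16-transfected cells and 100% = DMSO with cells lacking VP16; higher means less reporter light so more repression of VP16 activity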
* marks the source's active call; other numbers are inactive results; · = no result shown. Hits are enriched below; roughly 2% of the tested compounds scored in any of these assays.

SMILES	NR2E3 ag-1	EBV LMP1 NFkB	HIF act	NR2E3 ag-2	TROY NFkB inh	NR2E3 ag confirm-2	GAL4-VP16 luc	others
CC(=O)OC1CC2OC3C=C(C)CCC3(C)C1(C)C21CO1 (configuration not stated)	102*	·	·	·	84*	100*	98*
Nc1ccc(CC(N)c2csc(Nc3ncccn3)n2)cc1 (configuration not stated)	-33	·	·	·	-6	·	·
CCOC(=O)[C@]12Cc3cc(C)ccc3[C@H]1N(C1CCCCC1)C(=O)c1ccccc12	37	·	·	·	44	·	·
COC(=O)C1=C(c2ccc(OC(F)(F)F)cc2)C[C@@H]2CC[C@H]1N2C(=O)N1CCCCC1	15	6	·	-1	5	·	·
CCCCCC1(C(C)C)C(=O)NC(=S)NC1=O	8	-1	·	·	-1	·	·
CCC1CN2CCc3cc(OC)c(OC)cc3C2CC1CC1NCCc2c1[nH]c1ccc(O)cc21 (configuration not stated)	102*	83*	·	·	85*	99*	99*
Oc1c(Cl)cccc1Cc1cc(Cl)cc(Cl)c1O	98*	-3	·	·	66*	100*	93*
COC(=O)C1=C(c2ccc(F)cc2F)C[C@@H]2CC[C@H]1N2C(=O)NCCCOC(C)C	-12	3	·	1	-18	·	·
CS(=O)(=O)c1ccc(C2=C(CNC(=O)c3ccncc3)[C@H]3CC[C@@H](C2)N3Cc2ccco2)cc1	-26	3	·	·	0	·	·
O=C(NC1CCCCC1)N1Cc2cc(-c3cccc(F)c3)ccc2-n2nncc2C1	-20	·	·	·	11	·	·
C=C1C(=O)O[C@H]2C[C@@H](C)[C@@H]3C=CC(=O)[C@@]3(C)C[C@H]12	·	·	7	-5	·	·	·
CCn1c(O)c(C=Nc2ccc(S(N)(=O)=O)cc2)c(=O)n(CC)c1=S	-28	4	0	-1	4	·	·
CC1CN2C(=O)C1(c1ccccc1)C(=O)NC2=S (configuration not stated)	-36	-1	·	·	2	·	·
CN(Cc1cccc(-c2ccncc2)c1)C(=O)Oc1ccccc1Cl	88*	·	·	·	49	73*	77*
COC(=O)C1=C(c2ccc(-c3ccccc3)c(F)c2)C[C@@H]2CC[C@H]1N2C(=O)N1CCCC1	71*	27	·	2	22	54	56
O=C(NCC1=C(c2ccc3ccccc3c2)C[C@@H]2CC[C@H]1N2Cc1ccco1)c1cccnc1	-22	2	·	·	-10	·	·
CC1CC(C)(O)CC(C(O)CC2CC(=O)NC(=O)C2)C1=O (configuration not stated)	100*	90*	·	·	80*	100*	99*
c1ccc(-c2ccc(CN3Cc4ccccc4-n4nncc4C3)cc2)cc1	59	11	·	·	28	83*	60
C=C1C(=O)OC2CC(C)C3C=CC(=O)C3(C)C(O)C12 (configuration not stated)	92*	93*	·	·	26	99*	41
CN(Cc1cccc(-c2ccncc2)c1)C(=O)Oc1ccccc1Cc1ccccc1	81*	·	·	·	66*	80*	79*
COC(=O)C1=C(c2ccc(OC(F)(F)F)cc2)C[C@@H]2CC[C@H]1N2C(=O)NCCCOC(C)C	-4	0	·	4	-15	·	·
C=C1C(=O)O[C@H]2[C@H]1[C@H](OC(=O)CC(=O)O[C@@H]1C[C@@H](C)[C@@H]3C=CC(=O)[C@@]3(C)[C@H]3OC(=O)C(=C)[C@H]13)C[C@@H](C)[C@H]1C=CC(=O)[C@]12C	78*	-7	1	0	-15	89*	73*
CCOC(=O)c1c(NS(=O)(=O)c2ccccc2)n(CCCOC)c2nc3ccccc3nc12	3	5	455*	38*	33	·	·	NR2E3 ag confirm-1=1;PPARg-NCOR2 ctr=-9
C[C@]12CC[C@H]3C(CCC4(O)CC(O)CC[C@]34C=O)C1=CC[C@H]2c1ccc(=O)oc1 (some centres not stated)	-43	2	0	0	8	·	·
CC(=O)O[C@H]1C[C@@H]2OC3C=C(C)CCC3(C)[C@@]1(C)[C@@]21CO1 (some centres not stated)	101*	91*	·	·	78*	98*	97*
SMILES	NR2E3 ag-1	EBV LMP1 NFkB	HIF act	NR2E3 ag-2	TROY NFkB inh	NR2E3 ag confirm-2	GAL4-VP16 luc	others
COC(=O)C1=C(c2ccc(-c3ccccc3)c(F)c2)C[C@@H]2CC[C@H]1N2C(=O)N1CCCCC1	37	25	·	2	23	·	·
Oc1c(Br)cc(Br)cc1Br	7	4	·	1	14	·	·
COC1CC2C=C(C)C=CC=CC(=O)NC(c3ccccc3)CC=CCCC(O)CC(=O)C2=C1O (configuration not stated)	103*	·	·	·	50	99*	95*
CS(=O)(=O)c1ccc(C2=C(CNC(=O)c3nccs3)[C@H]3CC[C@@H](C2)N3Cc2ccccc2)cc1	-8	2	·	·	3	·	·
O=C1NC(=O)C(=Cc2cccc(OCCOc3ccccc3)c2)C(=O)N1	-67	-17	1	-2	-12	·	·
COC(=O)C1=C(c2c(C)noc2C)C[C@@H]2CC[C@H]1N2C(=O)N1CCCC1	15	8	·	-2	9	·	·
CCN1/C(=C/C=C/C2=[N+](CC)c3ccccc3C2(C)C)C(C)(C)c2ccccc21	104*	39	·	·	66*	98*	94*
NC(Cc1ccc(F)cc1)c1csc(Nc2ncccn2)n1 (configuration not stated)	50	·	·	·	-5	22	-7
CC(C#N)CCC#N (configuration not stated)	-11	-6	·	2	-16	·	·
N#Cc1cn(C2OC(CO)C(O)C2O)c2ncnc(N)c12 (configuration not stated)	98*	-181	·	·	52*	100*	83*
CC(O)C1C=CC=CC(=O)OC2CC3OC4C5OC5(C)C(O)CC4(COC(=O)C(O)C(C)CCO1)C2(C)C31CO1 (configuration not stated)	92*	88*	·	·	86*	94*	66
COc1cc2c(cc1OC)C1[C@H]3C(=CC[C@H]1OC2O)CCN3C (some centres not stated)	17	0	·	·	5	·	·
CC1=CC2OC3CC4OC(=O)C=CC=CC(C(C)O)OCC(O)C5(C)OC5C(=O)OCC2(CC1O)C4(C)C31CO1 (configuration not stated)	102*	97*	·	·	83*	98*	98*
CN1CCN(c2ccc3c(c2)S(=O)(=O)c2ccccc2C3=O)CC1	-51	-8	4	2	-32	·	·
Cc1nc2c(=O)n(C)c(=O)nc-2n(C)n1	114*	91*	-5	38*	86*	100*	98*	NR2E3 ag confirm-1=40*;PPARg-NCOR2 ctr=64*
